Values after ≈ are worked out from the molar mass of the structure shown. Active and inactive are the calls of the source. The rule behind the calls is not given here.
Columns and labels:
[1] = Antioxidant activity against Primary human whole blood cell assessed as trolox equivalent of total antioxidant capacity at 500 nM incubated for 24 hrs (19.3 to 32.5 mmolequiv/L ); type: functional
[2] = Antioxidant activity against rat Cerebral cortex cell assessed as H2O2 equivalent of total oxidative stress at 50 nM incubated for 24 hrs (0.7 to 2.3 micromolequiv/L); type: functional, Cerebral cortex neuron
[3] = Antioxidant activity against rat Cerebral cortex cell assessed as H2O2 equivalent of total oxidative stress at 100 nM incubated for 24 hrs (0.7 to 2.3 micromolequiv/L); type: functional, Cerebral cortex neuron
[4] = Antioxidant activity against Primary human whole blood cell assessed as H2O2 equivalent of total oxidative stress at 10 nM incubated for 24 hrs (0.6 to 1.9 micromolequiv/L); type: functional
[5] = Antioxidant activity against Primary human whole blood cell assessed as H2O2 equivalent of total oxidative stress at 100 nM incubated for 24 hrs (0.6 to 1.9 micromolequiv/L); type: functional
[6] = Antioxidant activity against Primary human whole blood cell assessed as H2O2 equivalent of total oxidative stress at 500 nM incubated for 24 hrs (0.6 to 1.9 micromolequiv/L); type: functional
[7] = Induction of DNA damage in rat Cerebral cortex cell assessed as 8-OH-dG adducts formation at 500 nM incubated for 24 hrs by […] (reference value: 0.14 to 1.92 pg/ml); type: functional, Cerebral cortex neuron
Method in brief: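 Primary rat cerebral cortex neurons from fetuses, grown in neurobasal medium with FCS on poly-D-lysine flasks and used after 8 days. Aqueous compound at 10–500 nM for 24 h at 37 °C. Untreated cultures served as negative control and MMC 10^-7 M as positive control. 8-OH-dG measured with a commercial ELISA-type kit and reported in pg/mL. Four independent experiments, mean ± SD.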

[8] = Induction of DNA damage in Primary human whole blood cell assessed as 8-OH-dG adducts formation at 50 nM incubated for 24 hrs by […] (reference value: 0.12 to 2.21 pg/ml); type: functional
[9] = Induction of DNA damage in Primary human whole blood cell assessed as 8-OH-dG adducts formation at 100 nM incubated for 24 hrs by […] (reference value: 0.12 to 2.21 pg/ml); type: functional
[10] = Induction of DNA damage in rat Cerebral cortex cell assessed as total DNA damage score at 100 nM incubated for 24 hrs by Comet assay (reference value: 36.8 to 89.2); type: functional, Cerebral cortex neuron
[11] = Induction of DNA damage in Primary human whole blood cell assessed as total DNA damage score at 10 nM incubated for 24 hrs by Comet assay (reference value: 35.4 to 77.9); type: functional
[12] = Induction of DNA damage in Primary human whole blood cell assessed as total DNA damage score at 100 nM incubated for 24 hrs by Comet assay (reference value: 35.4 to 77.9); type: functional
[13] = Genotoxicity in human Lymphocyte assessed as sister chromatid exchange measured per cells at 10 nM incubated for 72 hrs giemsa staining based fluorescence method (reference value: 6.6 to 14.3); type: toxicity, cell-based; conditions: 0.01 µM
[14] = Genotoxicity in human Lymphocyte assessed as sister chromatid exchange measured per cells at 100 nM incubated for 72 hrs giemsa staining based fluorescence method (reference value: 6.6 to 14.3); type: toxicity, cell-based; conditions: 0.1 µM
[15] = Genotoxicity in human Lymphocyte assessed as sister chromatid exchange measured per cells at 250 nM incubated for 72 hrs giemsa staining based fluorescence method (reference value: 6.6 to 14.3); type: toxicity, cell-based; conditions: 0.25 µM
[16] = Genotoxicity in human Lymphocyte assessed as micronuclei formation measured per 1000 cells at 100 nM incubated for 72 hrs giemsa staining based analysis (reference value: 4.5 to 17.9); type: toxicity, cell-based; conditions: 0.1 µM
Method in brief: (§1)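 Human whole-blood lymphocyte cultures with phytohemagglutinin, incubated with compound for 72 h at 37 °C. Cytochalasin B added at 44 h. Cells fixed in ice-cold methanol/acetic acid 1:1, cytospun, Giemsa-stained. At least 1000 binucleated lymphocytes per concentration scored for micronuclei by one observer.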

[17] = Genotoxicity in human Lymphocyte assessed as micronuclei formation measured per 1000 cells at 500 nM incubated for 72 hrs giemsa staining based analysis (reference value: 4.5 to 17.9); type: toxicity, cell-based; conditions: 0.5 µM; method in brief: as §1
[18] = Partition coefficient, logP of the compound by HPLC-UV analysis; type: physicochemical; conditions: octanol/water
[19] = Solubility of the compound in water by HPLC-UV analysis; type: physicochemical
[20] = Stability of the compound in stimulated gastric fluid at 10 mg/ml pepsin by measuring half life measured upto 60 mins by HPLC analysis; type: ADME; conditions: simulated gastric fluid with pepsin
Method in brief: (§2)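 USP simulated gastric fluid containing pepsin, preheated, in a 37 °C shaking water bath. Samples at 0, 15, 30 and 60 min were deproteinized with ice-cold acetonitrile containing 0.5% formic acid, centrifuged at 4 °C, filtered and analyzed by HPLC. Means of three experiments.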

[21] = Stability of the compound in hydrochloric acid buffer assessed as chemical hydrolysis by measuring observed rate constant at pH 1.2; type: physicochemical
Method in brief: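 Chemical hydrolysis at 37 °C in hydrochloric acid buffer pH 1.2 or phosphate buffer pH 7.4. Remaining compound followed by HPLC with UV detection. t1/2 and k_obs are means of three experiments ± SD.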

[22] = Stability of the compound in stimulated gastric fluid at 10 mg/ml pepsin by measuring observed rate constant measured upto 60 mins by HPLC analysis; type: ADME; conditions: simulated gi fluid, 1 h; method in brief: as §2
[23] = Stability of the compound in stimulated intestinal fluid at 10 mg/ml pancreatin by measuring observed rate constant measured upto 180 mins by HPLC analysis; type: ADME; conditions: simulated gi fluid, 3 h
Method in brief: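 USP simulated intestinal fluid containing pancreatin, in a 37 °C shaking water bath. Samples at 0, 60, 120 and 180 min were quenched with ice-cold acetonitrile containing 0.5% formic acid, centrifuged at 4 °C for 10 min, filtered and analyzed by HPLC. Means of three experiments ± SD.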

[24] = Cytotoxicity against Primary human whole blood cell at 10 to 500 nM incubated for 24 hrs by MTT assay; type: toxicity, cell-based; conditions: 0.5 µM, dose 10-500 nM
Method in brief: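 Primary cultures (rat fetal cortical neurons; human whole-blood cultures with phytohemagglutinin) exposed to aqueous compound at 10–500 nM for 24 h at 37 °C. Then incubated with 0.7 mg/mL MTT for 30 min at 37 °C, formazan extracted with isopropanol/formic acid 95:5, read at 560 nm. Control formazan = 100% viability. Mitomycin C 10^-7 M as positive control; n = 4.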

[25] = Cytotoxicity against Primary human whole blood cell at 10 to 500 nM incubated for 24 hrs by LDH assay; type: toxicity, cell-based; conditions: 0.5 µM, dose 10-500 nM
Method in brief: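 Rat fetal cortical neuron or human whole-blood cultures treated 24 h at 37 °C with aqueous compound at 10–500 nM. LDH released into 100 µL of medium measured by kit as the rate of NAD+ reduction (lactate to pyruvate), absorbance increase at 490 nm. Mitomycin C 10^-7 M as positive control; four independent experiments.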

PC-12 = assay: Inhibition of MPP+ induced ROS production in rat PC-12 cells at 100 nM preincubated with compound for 24 hrs followed by MPP+ treatment for 24 hrs by DCFH-DA staining based fluorescence method; conditions: time 48.0 hrs

logP [18]	solubility [19] [µg/mL]	half-life [20] [h]	SMILES	Activity [1] [mmolequiv/L]	Activity [2] [umolequiv/L]	Activity [3] [umolequiv/L]	Activity [4] [umolequiv/L]	Activity [5] [umolequiv/L]	Activity [6] [umolequiv/L]	Activity [7] [pg/mL]	Activity [8] [pg/mL]	Activity [9] [pg/mL]	Activity [10]	Activity [11]	Activity [12]	Activity [13]	Activity [14]	Activity [15]	Activity [16]	Activity [17]	other results
0.68	323 (≈ 795 µM)	24.2	C=CCSC[C@H]1NC(=O)[C@H](Cc2ccc(OC(C)=O)c(OC(C)=O)c2)NC1=O	18.4	0.7	0.7	0.6	0.7	0.7	0.15	0.12	0.12	37.1	35	35.5	6.8	6.9	7.1	5	5.2	Kobs [21]: 0.037 h⁻¹; Kobs [22]: 0.029 h⁻¹; Kobs [23]: 1.03 h⁻¹; Activity [24]: Non-Toxic; Activity [25]: Non-Toxic; inhibition (PC-12): Active
0.35	630 (≈ 1560 µM)	91	C#CCSC[C@H]1NC(=O)[C@H](Cc2ccc(OC(C)=O)c(OC(C)=O)c2)NC1=O	19.4	0.6	0.6	0.6	0.6	0.7	0.15	0.11	0.12	37.8	36	35.6	6.5	6.6	7.1	4.9	5.1	Kobs [21]: 0.005 h⁻¹; Kobs [22]: 0.008 h⁻¹; Kobs [23]: 0.198 h⁻¹; Activity [24]: Non-Toxic; Activity [25]: Non-Toxic; inhibition (PC-12): Active
